According to ChEMBL document CHEMBL3576845, “Discovery of Novel Multiacting Topoisomerase I/II and Histone Deacetylase Inhibitors” (ACS Med Chem Lett, 2015):
Activity calls are given as the source filed them. The rule behind the calls is not given here.

Key:
HCT-116 [1] = experiment: Induction of apoptosis in human HCT116 cells assessed as late apoptotic cells at 5 uM after 24 hrs by annexin V-FITC/propidium iodide staining-based flow cytometric analysis (reference value: 1.05%); format: functional
HCT-116 [2] = experiment: Induction of apoptosis in human HCT116 cells assessed as early apoptotic cells at 5 uM after 24 hrs by annexin V-FITC/propidium iodide staining-based flow cytometric analysis (reference value: 2.27%); format: functional
HCT-116 [3] = experiment: Induction of apoptosis in human HCT116 cells assessed as early apoptotic cells at 5 uM after 48 hrs by annexin V-FITC/propidium iodide staining-based flow cytometric analysis (reference value: 2.76%); format: functional
HCT-116 [4] = experiment: Induction of apoptosis in human HCT116 cells assessed as necrotic cells at 5 uM after 48 hrs by annexin V-FITC/propidium iodide staining-based flow cytometric analysis (reference value: 5.25%); format: functional
HCT-116 [5] = experiment: Induction of apoptosis in human HCT116 cells assessed as necrotic cells at 5 uM after 24 hrs by annexin V-FITC/propidium iodide staining-based flow cytometric analysis (reference value: 8%); format: functional
HCT-116 [6] = experiment: Induction of apoptosis in human HCT116 cells assessed as late apoptotic cells at 5 uM after 48 hrs by annexin V-FITC/propidium iodide staining-based flow cytometric analysis (reference value: 3.03%); format: functional
MDA-MB-231 = experiment: Cytotoxicity against human MDA-MB-231 cells assessed as growth inhibition after 72 hrs by MTT assay; format: functional, cell-based; conditions: MDA-MB-231, 72 h
HCT-116 [7] = experiment: Cytotoxicity against human HCT116 cells assessed as growth inhibition after 72 hrs by MTT assay; format: functional, cell-based; conditions: HCT-116, 72 h
[8] = target: T1, DNA topoisomerase 1 (Homo sapiens) (UniProt P11387); experiment: Inhibition of topoisomerase1 (unknown origin)-mediated pBR322 DNA relaxation at 50 uM after 15 mins by agarose gel electrophoresis
T1 sequence (whole entry): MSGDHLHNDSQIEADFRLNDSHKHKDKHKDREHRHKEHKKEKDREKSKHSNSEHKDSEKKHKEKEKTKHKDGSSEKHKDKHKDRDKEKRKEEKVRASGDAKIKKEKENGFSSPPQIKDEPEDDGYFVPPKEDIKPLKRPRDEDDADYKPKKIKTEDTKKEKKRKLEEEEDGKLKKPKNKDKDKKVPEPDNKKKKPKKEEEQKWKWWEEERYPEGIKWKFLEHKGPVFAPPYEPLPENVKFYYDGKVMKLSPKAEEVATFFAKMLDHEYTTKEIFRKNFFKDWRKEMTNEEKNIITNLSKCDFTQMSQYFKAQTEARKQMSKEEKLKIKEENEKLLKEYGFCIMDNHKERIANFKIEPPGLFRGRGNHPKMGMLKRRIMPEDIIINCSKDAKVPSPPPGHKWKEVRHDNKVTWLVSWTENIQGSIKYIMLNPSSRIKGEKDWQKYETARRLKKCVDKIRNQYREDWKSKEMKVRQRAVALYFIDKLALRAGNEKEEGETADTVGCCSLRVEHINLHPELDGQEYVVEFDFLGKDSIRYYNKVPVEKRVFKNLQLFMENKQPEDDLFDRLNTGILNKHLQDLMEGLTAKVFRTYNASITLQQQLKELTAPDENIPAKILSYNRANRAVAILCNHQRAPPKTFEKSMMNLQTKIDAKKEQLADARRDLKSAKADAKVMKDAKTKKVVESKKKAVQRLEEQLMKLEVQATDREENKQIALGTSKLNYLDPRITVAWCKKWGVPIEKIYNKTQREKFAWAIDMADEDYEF
In short: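 Relaxation of supercoiled pBR322 plasmid by purified Top1 with compound at 50 μM; camptothecin 50 μM as reference; DNA-only and DNA + enzyme lanes as controls; gel read-out; repeated 3 times.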

[9] = target: DNA topoisomerase 2-alpha (Homo sapiens) (UniProt P11388); experiment: Inhibition of topoisomerase-2alpha (unknown origin)-mediated pBR322 DNA relaxation at 50 uM after 30 mins by agarose gel electrophoresis
DNA topoisomerase 2-alpha (Homo sapiens), sequence (P11388 whole entry): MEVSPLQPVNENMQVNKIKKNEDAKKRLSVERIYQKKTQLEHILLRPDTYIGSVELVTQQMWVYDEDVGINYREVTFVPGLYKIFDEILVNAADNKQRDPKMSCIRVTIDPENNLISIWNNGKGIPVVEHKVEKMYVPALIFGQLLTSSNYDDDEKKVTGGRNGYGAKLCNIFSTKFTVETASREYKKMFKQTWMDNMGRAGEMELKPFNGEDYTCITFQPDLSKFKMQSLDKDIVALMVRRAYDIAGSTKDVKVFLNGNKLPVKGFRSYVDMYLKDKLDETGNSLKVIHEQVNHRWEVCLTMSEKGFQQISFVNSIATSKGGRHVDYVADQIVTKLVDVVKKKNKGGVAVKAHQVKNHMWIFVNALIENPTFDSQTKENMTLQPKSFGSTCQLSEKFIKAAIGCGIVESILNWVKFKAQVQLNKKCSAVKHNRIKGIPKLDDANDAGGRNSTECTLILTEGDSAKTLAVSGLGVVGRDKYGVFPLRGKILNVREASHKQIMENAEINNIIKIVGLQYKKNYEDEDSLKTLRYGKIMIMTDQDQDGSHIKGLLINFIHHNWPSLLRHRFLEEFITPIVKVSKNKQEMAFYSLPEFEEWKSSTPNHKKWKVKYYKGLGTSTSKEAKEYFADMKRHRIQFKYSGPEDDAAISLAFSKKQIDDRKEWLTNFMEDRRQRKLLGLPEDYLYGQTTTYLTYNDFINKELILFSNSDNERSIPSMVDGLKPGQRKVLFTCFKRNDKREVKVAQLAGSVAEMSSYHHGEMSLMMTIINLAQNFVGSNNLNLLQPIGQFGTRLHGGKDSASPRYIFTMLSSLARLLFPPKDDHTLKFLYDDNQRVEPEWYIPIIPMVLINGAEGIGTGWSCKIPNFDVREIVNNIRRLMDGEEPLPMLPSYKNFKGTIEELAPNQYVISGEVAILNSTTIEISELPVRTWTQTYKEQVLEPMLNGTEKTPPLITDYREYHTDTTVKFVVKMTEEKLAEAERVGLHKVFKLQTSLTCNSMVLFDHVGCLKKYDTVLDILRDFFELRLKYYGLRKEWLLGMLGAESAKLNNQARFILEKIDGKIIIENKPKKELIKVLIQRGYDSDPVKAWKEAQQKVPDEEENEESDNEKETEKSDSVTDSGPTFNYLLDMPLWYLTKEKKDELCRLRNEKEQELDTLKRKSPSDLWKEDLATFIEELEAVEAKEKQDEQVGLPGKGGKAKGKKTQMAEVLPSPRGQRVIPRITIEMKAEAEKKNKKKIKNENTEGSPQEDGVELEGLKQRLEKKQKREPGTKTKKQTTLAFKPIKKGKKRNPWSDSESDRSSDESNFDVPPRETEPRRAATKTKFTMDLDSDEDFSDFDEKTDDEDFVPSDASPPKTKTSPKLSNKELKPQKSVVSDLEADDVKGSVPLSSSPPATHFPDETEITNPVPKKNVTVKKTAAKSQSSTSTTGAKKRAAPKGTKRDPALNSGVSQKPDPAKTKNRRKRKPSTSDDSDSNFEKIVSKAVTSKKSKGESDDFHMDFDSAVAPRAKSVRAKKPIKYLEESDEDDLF
In short: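 Purified Top2α relaxation of supercoiled pBR322 plasmid with compound at 50 μM; etoposide 50 μM as reference; DNA-only and DNA + enzyme lanes as controls; gel read-out; repeated 3 times.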

[10] = Cytotoxicity against HLF assessed as growth inhibition after 72 hrs by MTT assay; format: functional; conditions: Homo sapiens
Histone deacetylase 1 = Histone deacetylase 1 (Homo sapiens, UniProt Q13547); experiment: Inhibition of recombinant full length human HDAC1 (1 to 482) expressed in baculovirus infected insect Sf9 cells using fluorogenic HDAC substrate 3 after 30 mins by fluorescence assay
Histone deacetylase 1, sequence (Q13547 whole entry): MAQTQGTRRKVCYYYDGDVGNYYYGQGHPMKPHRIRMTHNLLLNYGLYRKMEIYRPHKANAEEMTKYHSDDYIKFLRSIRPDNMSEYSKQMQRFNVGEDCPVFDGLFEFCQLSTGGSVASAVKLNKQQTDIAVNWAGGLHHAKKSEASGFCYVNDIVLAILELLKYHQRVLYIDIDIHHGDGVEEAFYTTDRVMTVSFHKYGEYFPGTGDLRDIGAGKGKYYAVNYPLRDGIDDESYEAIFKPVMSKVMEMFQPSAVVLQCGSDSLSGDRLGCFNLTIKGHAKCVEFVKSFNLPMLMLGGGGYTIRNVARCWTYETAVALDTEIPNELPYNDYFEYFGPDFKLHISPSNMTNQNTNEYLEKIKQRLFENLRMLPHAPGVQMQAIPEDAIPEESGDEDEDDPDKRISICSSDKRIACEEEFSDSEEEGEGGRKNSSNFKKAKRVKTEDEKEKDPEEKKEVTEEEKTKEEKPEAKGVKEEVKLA

[11] = target: Histone deacetylase (Homo sapiens) (UniProt Q13547+O15379+Q9UBN7+Q92769+Q9UQL6+Q8WUI4+Q9BY41+Q96DB2+P56524+Q9UKV0+Q969S8); experiment: Inhibition of HDAC in human HCT116 cells assessed as induction of histone H3 hyperacetylation at 2.5 to 5 uM after 24 to 48 hrs by Western blot analysis; format: cell-based; conditions: HCT-116
In short: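 HCT116 cells treated 24 h with compound at 2.5 or 5 μM alongside an untreated control; lysates probed by Western blot for acetylated histone H3.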

[12] = target: T2, Protein deacetylase HDAC6 (Homo sapiens, UniProt Q9UBN7); experiment: Inhibition of recombinant N-terminal GST-tagged full length human HDAC6 expressed in baculovirus infected insect Sf9 cells using fluorogenic HDAC substrate 3 after 30 mins by fluorescence assay
T2 sequence (Q9UBN7 whole entry): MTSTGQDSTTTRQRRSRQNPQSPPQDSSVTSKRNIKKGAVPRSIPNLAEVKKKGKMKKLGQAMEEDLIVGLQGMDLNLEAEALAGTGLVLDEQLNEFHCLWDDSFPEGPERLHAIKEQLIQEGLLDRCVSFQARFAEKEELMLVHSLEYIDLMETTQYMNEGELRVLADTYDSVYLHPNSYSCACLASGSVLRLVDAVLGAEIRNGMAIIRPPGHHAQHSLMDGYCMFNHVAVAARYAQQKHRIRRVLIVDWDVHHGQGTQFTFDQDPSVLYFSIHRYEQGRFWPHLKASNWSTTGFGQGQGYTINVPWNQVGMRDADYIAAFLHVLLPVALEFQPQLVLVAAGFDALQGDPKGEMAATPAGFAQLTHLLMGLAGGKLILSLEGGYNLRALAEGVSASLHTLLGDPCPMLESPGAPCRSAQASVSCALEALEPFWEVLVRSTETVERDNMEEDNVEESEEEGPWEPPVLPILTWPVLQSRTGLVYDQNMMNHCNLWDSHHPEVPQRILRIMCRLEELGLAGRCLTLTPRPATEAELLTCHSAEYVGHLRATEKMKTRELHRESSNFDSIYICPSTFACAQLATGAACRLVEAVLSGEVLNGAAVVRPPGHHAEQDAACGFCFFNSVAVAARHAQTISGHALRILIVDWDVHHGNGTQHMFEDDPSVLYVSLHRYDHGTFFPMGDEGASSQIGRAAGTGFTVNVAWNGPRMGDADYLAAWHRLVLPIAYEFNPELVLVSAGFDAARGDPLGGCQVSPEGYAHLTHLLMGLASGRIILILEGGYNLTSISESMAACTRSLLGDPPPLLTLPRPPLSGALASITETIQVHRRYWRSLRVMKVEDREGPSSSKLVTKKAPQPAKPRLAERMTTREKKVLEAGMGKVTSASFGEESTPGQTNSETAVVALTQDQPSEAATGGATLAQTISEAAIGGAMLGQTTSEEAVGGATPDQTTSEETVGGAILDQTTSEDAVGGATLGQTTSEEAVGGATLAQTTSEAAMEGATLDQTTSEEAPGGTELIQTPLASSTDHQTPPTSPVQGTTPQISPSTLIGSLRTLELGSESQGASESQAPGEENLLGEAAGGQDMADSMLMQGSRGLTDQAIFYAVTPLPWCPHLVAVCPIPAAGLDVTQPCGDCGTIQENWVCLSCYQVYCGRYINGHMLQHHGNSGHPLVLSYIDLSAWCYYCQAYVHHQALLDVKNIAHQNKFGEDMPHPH

Histone deacetylase 2 = Histone deacetylase 2 (Homo sapiens, UniProt Q92769); experiment: Inhibition of recombinant C-terminal His-tagged full length human HDAC2 expressed in baculovirus infected insect Sf9 cells using fluorogenic HDAC substrate 3 after 30 mins by fluorescence assay; format: cell-based
[13] = target: Histone deacetylase 3/Nuclear receptor corepressor 2 (HDAC3/NCoR2) (Homo sapiens, UniProt O15379); experiment: Inhibition of recombinant C-terminal His-tagged full length human HDAC3/NcoR2 complex expressed in baculovirus infected insect Sf9 cells using fluorogenic HDAC substrate 3 after 30 mins by fluorescence assay
Histone deacetylase 3/Nuclear receptor corepressor 2 (HDAC3/NCoR2), sequence (O15379 whole entry): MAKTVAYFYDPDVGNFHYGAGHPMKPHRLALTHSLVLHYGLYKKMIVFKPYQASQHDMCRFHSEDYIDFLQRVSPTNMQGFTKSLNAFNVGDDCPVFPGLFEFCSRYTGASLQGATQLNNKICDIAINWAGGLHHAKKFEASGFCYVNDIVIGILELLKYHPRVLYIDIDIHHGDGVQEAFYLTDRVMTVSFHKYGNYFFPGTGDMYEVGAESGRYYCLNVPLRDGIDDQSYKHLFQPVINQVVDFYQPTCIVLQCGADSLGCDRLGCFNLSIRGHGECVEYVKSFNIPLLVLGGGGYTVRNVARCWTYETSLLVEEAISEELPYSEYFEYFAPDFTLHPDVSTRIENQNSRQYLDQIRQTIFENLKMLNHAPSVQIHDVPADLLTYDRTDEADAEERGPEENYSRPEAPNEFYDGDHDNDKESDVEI
Histone deacetylase 3/Nuclear receptor corepressor 2 (HDAC3/NCoR2), sequence (Q9Y618 whole entry, further chain): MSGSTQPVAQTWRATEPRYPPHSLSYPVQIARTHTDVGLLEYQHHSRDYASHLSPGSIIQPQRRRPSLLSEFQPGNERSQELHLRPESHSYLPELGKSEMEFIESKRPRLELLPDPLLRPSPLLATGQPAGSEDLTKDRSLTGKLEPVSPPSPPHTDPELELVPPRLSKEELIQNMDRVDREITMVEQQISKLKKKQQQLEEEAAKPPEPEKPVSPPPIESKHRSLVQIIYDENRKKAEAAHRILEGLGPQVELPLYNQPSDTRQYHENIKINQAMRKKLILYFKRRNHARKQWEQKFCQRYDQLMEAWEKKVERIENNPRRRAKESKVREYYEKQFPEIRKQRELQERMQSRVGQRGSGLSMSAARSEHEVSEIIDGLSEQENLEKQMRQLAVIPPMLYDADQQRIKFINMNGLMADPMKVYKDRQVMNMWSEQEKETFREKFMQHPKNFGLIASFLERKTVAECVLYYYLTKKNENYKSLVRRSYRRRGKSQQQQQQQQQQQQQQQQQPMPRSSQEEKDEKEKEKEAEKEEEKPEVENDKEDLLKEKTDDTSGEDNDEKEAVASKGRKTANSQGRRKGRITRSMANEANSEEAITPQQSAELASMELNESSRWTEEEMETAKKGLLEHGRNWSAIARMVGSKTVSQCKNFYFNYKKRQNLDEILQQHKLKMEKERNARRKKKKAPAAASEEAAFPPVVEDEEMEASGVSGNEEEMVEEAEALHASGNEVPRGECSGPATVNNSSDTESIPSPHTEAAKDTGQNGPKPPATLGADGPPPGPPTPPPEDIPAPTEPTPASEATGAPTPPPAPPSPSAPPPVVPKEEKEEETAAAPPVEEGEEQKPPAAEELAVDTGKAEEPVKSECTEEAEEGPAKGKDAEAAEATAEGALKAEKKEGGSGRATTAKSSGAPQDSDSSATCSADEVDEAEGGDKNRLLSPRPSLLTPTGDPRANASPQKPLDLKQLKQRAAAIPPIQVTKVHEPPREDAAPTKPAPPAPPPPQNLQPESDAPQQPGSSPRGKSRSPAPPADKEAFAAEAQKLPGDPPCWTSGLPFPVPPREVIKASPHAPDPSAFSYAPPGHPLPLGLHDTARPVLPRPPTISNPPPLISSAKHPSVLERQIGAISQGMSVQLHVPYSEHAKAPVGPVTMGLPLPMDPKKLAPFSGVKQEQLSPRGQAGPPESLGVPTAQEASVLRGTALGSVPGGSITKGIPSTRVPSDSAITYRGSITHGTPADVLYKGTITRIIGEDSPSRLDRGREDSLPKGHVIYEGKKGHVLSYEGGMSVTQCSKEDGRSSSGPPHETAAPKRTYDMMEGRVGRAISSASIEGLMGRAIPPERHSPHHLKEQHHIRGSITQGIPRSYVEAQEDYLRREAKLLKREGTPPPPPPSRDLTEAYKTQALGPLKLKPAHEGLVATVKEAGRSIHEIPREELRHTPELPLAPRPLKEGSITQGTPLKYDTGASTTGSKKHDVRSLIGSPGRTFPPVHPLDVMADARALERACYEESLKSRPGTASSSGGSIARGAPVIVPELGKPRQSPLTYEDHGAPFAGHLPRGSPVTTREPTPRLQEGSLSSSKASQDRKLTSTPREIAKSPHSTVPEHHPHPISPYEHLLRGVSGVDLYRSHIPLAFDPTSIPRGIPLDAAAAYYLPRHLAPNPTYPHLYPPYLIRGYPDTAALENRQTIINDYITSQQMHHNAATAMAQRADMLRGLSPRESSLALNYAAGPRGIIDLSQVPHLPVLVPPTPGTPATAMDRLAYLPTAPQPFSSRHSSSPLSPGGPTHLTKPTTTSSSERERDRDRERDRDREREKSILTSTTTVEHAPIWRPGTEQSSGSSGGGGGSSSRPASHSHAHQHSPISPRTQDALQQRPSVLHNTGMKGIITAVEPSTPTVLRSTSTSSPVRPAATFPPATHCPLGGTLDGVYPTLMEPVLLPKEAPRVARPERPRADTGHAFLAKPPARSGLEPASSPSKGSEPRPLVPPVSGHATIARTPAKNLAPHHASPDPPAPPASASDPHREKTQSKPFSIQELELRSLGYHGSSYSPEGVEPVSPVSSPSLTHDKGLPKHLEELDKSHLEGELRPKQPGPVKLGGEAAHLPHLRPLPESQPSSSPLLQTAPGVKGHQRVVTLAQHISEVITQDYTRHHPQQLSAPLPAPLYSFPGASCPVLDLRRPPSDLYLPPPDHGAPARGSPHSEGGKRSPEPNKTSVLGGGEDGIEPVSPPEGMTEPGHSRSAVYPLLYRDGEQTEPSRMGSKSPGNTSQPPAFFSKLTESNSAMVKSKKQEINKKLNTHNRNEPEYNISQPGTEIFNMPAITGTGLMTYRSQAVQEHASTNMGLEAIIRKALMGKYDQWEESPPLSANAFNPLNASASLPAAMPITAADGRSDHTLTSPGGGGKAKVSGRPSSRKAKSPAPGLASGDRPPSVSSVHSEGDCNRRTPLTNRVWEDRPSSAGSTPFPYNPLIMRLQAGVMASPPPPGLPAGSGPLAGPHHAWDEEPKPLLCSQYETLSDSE

Histone deacetylase 8 = target: T3, Histone deacetylase 8 (Homo sapiens, UniProt Q9BY41); experiment: Inhibition of recombinant C-terminal His-tagged full length human HDAC8 expressed in baculovirus infected insect Sf9 cells using fluorogenic HDAC class 2a substrate after 30 mins by fluorescence assay
T3 sequence (Q9BY41 whole entry): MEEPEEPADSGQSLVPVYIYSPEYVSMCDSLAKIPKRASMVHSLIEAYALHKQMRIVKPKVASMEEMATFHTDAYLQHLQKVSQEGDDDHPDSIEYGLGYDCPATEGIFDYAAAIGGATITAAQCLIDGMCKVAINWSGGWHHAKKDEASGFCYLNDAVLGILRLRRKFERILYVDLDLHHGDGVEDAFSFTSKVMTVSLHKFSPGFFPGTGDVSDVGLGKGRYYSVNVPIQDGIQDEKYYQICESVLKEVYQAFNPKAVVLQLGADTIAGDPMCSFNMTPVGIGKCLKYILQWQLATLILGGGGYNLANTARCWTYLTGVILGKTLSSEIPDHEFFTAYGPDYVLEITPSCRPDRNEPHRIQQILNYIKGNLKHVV

HCT-116 [14] = experiment: Induction of apoptosis in human HCT116 cells at 5 uM after 24 hrs by annexin V-FITC/propidium iodide staining-based flow cytometric analysis relative to control; format: functional
HCT-116 [15] = experiment: Induction of apoptosis in human HCT116 cells at 5 uM after 48 hrs by annexin V-FITC/propidium iodide staining-based flow cytometric analysis relative to control; format: functional

Row | SMILES | IC50 (MDA-MB-231) [µM] | IC50 (HCT-116 [7]) [µM] | inhibition [8] | inhibition [9] | IC50 [10] [µM] | IC50 (Histone deacetylase 1) [µM] | other results
1 | O=C(CCCCCCC(=O)Nc1ccccc1)NO [VORINOSTAT] |  |  |  |  |  |  | Activity (HCT-116 [1]): 6.34%; Activity (HCT-116 [2]): 19.2%; Activity (HCT-116 [3]): 11.37%; Activity (HCT-116 [4]): 15.64%; Activity (HCT-116 [5]): 1.76%; Activity (HCT-116 [6]): 35.44%
2 | COc1ccc2[nH]c3c(c2c1)CCN1C(=O)c2cc(NC(=O)CCCCCC(=O)NO)ccc2N(C)C31 (centres undefined) | 58 | 35 | inactive | Active | 68 | > 10 | 
3 | CN1c2ccc(NCc3ccc(NC(=O)CCCCCCC(=O)NO)cc3)cc2C(=O)N2CCc3c([nH]c4ccc(O)cc34)C21 (centres undefined) | 14 | 2.1 | Active | Active | 13 | 0.03 | 
4 | CN1c2ccc(NCc3ccc(-c4nnc(CCCCC(=O)NO)o4)cc3)cc2C(=O)N2CCc3c([nH]c4ccc(O)cc34)C21 (centres undefined) | 30 | 4.9 | Active | Active | 26 | 0.093 | 
5 | CN1c2ccc(NCc3ccc(-c4noc(CCCCCCC(=O)NO)n4)cc3)cc2C(=O)N2CCc3c([nH]c4ccc(O)cc34)C21 (centres undefined) | 2.3 | 0.41 | Active | Active | 1.3 | 0.024 | inhibition [11]: Active; IC50 [12]: 0.013 µM; IC50 (Histone deacetylase 2): 0.275 µM; Activity (HCT-116 [1]): 16.73%; Activity (HCT-116 [2]): 22.59%; Activity (HCT-116 [3]): 29.76%; Activity (HCT-116 [4]): 7.96%; IC50 [13]: 0.071 µM; Activity (HCT-116 [5]): 2.68%; Activity (HCT-116 [6]): 42.14%; IC50 (Histone deacetylase 8): 2.5 µM
6 | CN1c2ccc(NCc3ccc(-c4nnc(CCCCCCC(=O)NO)o4)cc3)cc2C(=O)N2CCc3c([nH]c4ccc(O)cc34)C21 (centres undefined) | 5.7 | 9.7 | Active | Active | 6.1 | 0.089 | 
7 | CN1c2ccc(NCc3ccc(-c4noc(CCCCC(=O)NO)n4)cc3)cc2C(=O)N2CCc3c([nH]c4ccc(O)cc34)C21 (centres undefined) | 5.9 | 3.7 | Active | Active | 8.2 | 0.19 | 
8 | CN1c2ccc(NCc3ccc(-c4nnc(CCCC(=O)NO)o4)cc3)cc2C(=O)N2CCc3c([nH]c4ccc(O)cc34)C21 (centres undefined) | > 168 | 11 | Active | Active | > 168 | > 10 | 
9 | CN1c2ccc(NCc3ccc(-c4noc(CCCC(=O)NO)n4)cc3)cc2C(=O)N2CCc3c([nH]c4ccc(O)cc34)C21 (centres undefined) | 16 | 3.5 | Active | Active | 6.7 | 0.321 | 
10 | CN1c2ccc(N)cc2C(=O)N2CCc3c([nH]c4ccc(O)cc34)C21 (centres undefined) | 0.49 | 0.43 | Active | Active | 0.47 |  | Activity (HCT-116 [14]): 11.09%; Activity (HCT-116 [15]): 16.39%
11 | COc1ccc2[nH]c3c(c2c1)CCN1C(=O)c2cc(NC(=O)CCCCC(=O)NO)ccc2N(C)C31 (centres undefined) | 36 | 22 | inactive | Active | 62 | 0.275 | 
12 | COc1cc([C@@H]2c3cc4c(cc3[C@@H](O[C@@H]3O[C@@H]5CO[C@@H](C)O[C@H]5[C@H](O)[C@H]3O)[C@H]3COC(=O)[C@H]23)OCO4)cc(OC)c1O |  |  |  | Active |  |  | 
